Results as given in ChEMBL document CHEMBL5390247, “Aryl azoles based scaffolds for disrupting tumor microenvironment” (Bioorg Med Chem, 2023).
The source made the active and inactive calls. No cut-off for these calls is given here.

Columns and labels:
[1] = Toxicity against interferon gamma-stimulated human THP-1 monocyte cells co-cultured with human HT-29 cells assessed as reduction in cell viability at 100 uM incubated for 48 hrs by flow cytometry analysis; assay type: cell-based; details: thp-1, 48 h
Method in brief: (§1)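 HT-29 cells at 10^5/well seeded and grown 24 h. Medium then replaced with medium containing IFN-γ (10 ng/ml), 5 × 10^5 THP-1 cells/well and compound at 100 µM; DMSO used as control. After 48 h, THP-1 cells collected from supernatant and cancer cells by trypsinisation. Both fixed in 4% paraformaldehyde and counted by flow cytometry relative to control.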

HT-29 [2] = experiment: Antiproliferative activity against human HT-29 cells assessed as relative PD-L1 protein expression in membrane at 100 uM incubated for 48 hrs by flow cytometry analysis relative to control; assay type: functional
HT-29 [3] = experiment: Antiproliferative activity against human HT-29 cells assessed as relative PD-L1 protein expression in whole cell at 100 uM incubated for 48 hrs by flow cytometry analysis relative to control; assay type: functional
HT-29 [4] = experiment: Antiproliferative activity against human HT-29 cells assessed as relative c-Myc protein expression at 100 uM incubated for 48 hrs by flow cytometry analysis relative to control; assay type: functional
HT-29 [5] = experiment: Antiproliferative activity against human HT-29 cells assessed as relative VEGFR-2 protein expression in membrane at 100 uM incubated for 48 hrs by flow cytometry analysis relative to control; assay type: functional
HT-29 [6] = experiment: Antiproliferative activity against human HT-29 cells assessed as relative VEGFR-2 protein expression in whole cell at 100 uM incubated for 48 hrs by flow cytometry analysis relative to control; assay type: functional
HT-29 [7] = experiment: Immunomodulatory activity in human HT-29 cells co-cultured with interferon gamma-stimulated THP-1 cells assessed as cell viability at 100 uM incubated for 48 hrs by flow cytometry analysis relative to control; assay type: functional; details: read-out: Activity; method in brief: as §1
HT-29 [8] = experiment: Immunomodulatory activity in human HT-29 cells co-cultured with interferon gamma-stimulated THP-1 cells assessed as relative CD-47 protein expression in membrane at 100 uM incubated for 48 hrs by flow cytometry analysis relative to control; assay type: functional
HT-29 [9] = experiment: Immunomodulatory activity in human HT-29 cells co-cultured with interferon gamma-stimulated THP-1 cells assessed as relative PD-L1 protein expression in membrane at 100 uM incubated for 48 hrs by flow cytometry analysis relative to control; assay type: functional
HT-29 [10] = experiment: Immunomodulatory activity in human HT-29 cells co-cultured with interferon gamma-stimulated THP-1 cells assessed as inhibition of cell growth at 100 uM incubated for 48 hrs by flow cytometry analysis relative to control; assay type: functional; method in brief: as §1
HT-29 [11] = experiment: Immunomodulatory activity in human HT-29 cells co-cultured with interferon gamma-stimulated THP-1 cells assessed as reduction in number of cells at 100 uM incubated for 48 hrs; assay type: functional, cell-based; method in brief: as §1
HT-29 [12] = experiment: Immunomodulatory activity in human HT-29 cells co-cultured with interferon gamma-stimulated THP-1 cells assessed as induction of morphological changes by measuring cell shrinkage at 100 uM incubated for 48 hrs; assay type: functional, cell-based
Method in brief: (§2)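 HT-29 cells co-cultured with IFN-γ-stimulated THP-1 cells and treated 48 h with compounds at 100 µM, with DMSO as control. Cell shrinkage and rounded morphology assessed by microscopy images.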

HT-29 [13] = experiment: Immunomodulatory activity in human HT-29 cells co-cultured with interferon gamma-stimulated THP-1 cells assessed as induction of morphological changes by measuring rounded cell morphology at 100 uM incubated for 48 hrs; assay type: functional, cell-based; method in brief: as §2

Row | SMILES | Activity [1] | Activity (HT-29 [2]) [%] | Activity (HT-29 [3]) [%] | Activity (HT-29 [4]) [%] | Activity (HT-29 [5]) [%] | Activity (HT-29 [6]) [%] | viability at 100 µM (HT-29 [7]) [%] | Activity (HT-29 [8]) [%] | Activity (HT-29 [9]) [%] | inhibition at 100 µM (HT-29 [10]) [%] | Activity (HT-29 [11]) | Activity (HT-29 [12]) | Activity (HT-29 [13])
1 | O=[N+]([O-])c1cccc(-c2nnn(Cc3ccccc3)n2)c1 | Non-Toxic | 66 | >100 | 82 | >100 | >100 | 32 | 71 | 150 |  |  |  | 
2 | Cc1ccccc1Cn1cc(-c2cccc(N)c2)nn1 | Non-Toxic |  |  |  |  |  | 74 | 87 | 120 |  |  |  | 
3 | Cc1ccc(Cn2nnc(-c3cccc([N+](=O)[O-])c3)n2)cc1 | Non-Toxic | 63 | 92 | 78 | >100 | 65 | 22 | 88 | 168 | > 70 |  |  | 
4 | COc1cccc(Cn2nnc(-c3cccc([N+](=O)[O-])c3)n2)c1 | Non-Toxic | 83 | >100 | 75 | >100 | 42 | 40 | 77 | 88 |  | Active | Active | Active
5 | Nc1cccc(-c2cn(Cc3ccccc3Br)nn2)c1 | Non-Toxic |  |  |  |  |  | 35 | 75 | 110 |  |  |  | 
6 | Nc1cccc(-c2nnn(Cc3ccccc3)n2)c1 | Non-Toxic |  |  |  |  |  | 64 | 104 | 104 |  |  |  | 
7 | O=[N+]([O-])c1cccc(-c2nnn(Cc3ccccc3Br)n2)c1 | Non-Toxic | >100 | 97 | 90 | >100 | 75 | 43 | 85 | 94 |  |  |  | 
8 | COc1cccc(Cn2nnc(-c3cccc(N)c3)n2)c1 | Non-Toxic | >100 | >100 | 86 | 76 | >100 | 66 | 78 | 84 |  | Active | Active | Active
9 | Cc1ccccc1Cn1nnc(-c2cccc(N)c2)n1 | Non-Toxic |  |  |  |  |  | 25 | 75 | 103 | > 70 |  |  | 
10 | O=[N+]([O-])c1cccc(-c2nnn(Cc3cccc(Br)c3)n2)c1 | Non-Toxic | >100 | 88 | 76 | 100 | 60 | 31 | 93 | 106 | > 70 |  |  | 
11 | COc1ccccc1Cn1nnc(-c2cccc([N+](=O)[O-])c2)n1 | Non-Toxic | 89 | 92 | 86 | >100 | 55 | 65 | 85 | 93 |  | Active | Active | Active
12 | COc1ccc(Cn2cc(-c3cccc(N)c3)nn2)cc1 | Non-Toxic |  |  |  |  |  | 40 | 82 | 113 |  |  |  | 
13 | Cc1ccc(Cn2cc(-c3cccc(N)c3)nn2)cc1 | Non-Toxic |  |  |  |  |  | 73 | 101 | 144 |  |  |  | 
14 | COc1ccccc1Cn1cc(-c2cccc(N)c2)nn1 | Non-Toxic |  |  |  |  |  | 62 | 62 | 114 |  |  |  | 
15 | O=[N+]([O-])c1cccc(-c2nnn(Cc3cccc(Cl)c3)n2)c1 | Non-Toxic | >100 | 90 | >100 | 97 | >100 | 90 | 95 | 136 |  |  |  | 
16 | Cc1ccccc1Cn1nnc(-c2cccc([N+](=O)[O-])c2)n1 | Non-Toxic | 64 | 94 | 91 | >100 | 72 | 56 | 75 | 165 |  |  |  | 
17 | COc1ccccc1Cn1nnc(-c2cccc(N)c2)n1 | Non-Toxic | 97 | >100 | 97 | 99 | >100 | 54 | 77 | 92 |  | Active | Active | Active
18 | Cc1cccc(Cn2nnc(-c3cccc([N+](=O)[O-])c3)n2)c1 | Non-Toxic | 65 | 97 | 89 | >100 | 84 | 42 | 73 | 166 |  |  |  | 
19 | COc1ccc(Cn2nnc(-c3cccc([N+](=O)[O-])c3)n2)cc1 | Non-Toxic | 84 | 89 | >100 | 88 | 39 | 35 | 96 | 102 |  | Active | Active | Active
20 | Cc1cccc(Cn2cc(-c3cccc(N)c3)nn2)c1 | Non-Toxic |  |  |  |  |  | 44 | 86 | 114 |  |  |  | 
21 | COc1cccc(Cn2cc(-c3cccc(N)c3)nn2)c1 | Non-Toxic |  |  |  |  |  | 33 | 89 | 113 |  |  |  | 
22 | Nc1cccc(-c2cn(Cc3cccc(Br)c3)nn2)c1 | Non-Toxic |  |  |  |  |  | 9 | 95 | 137 | > 90 |  |  | 
23 | Nc1cccc(-c2cn(Cc3ccccc3)nn2)c1 | Non-Toxic |  |  |  |  |  | 78 | 103 | 109 |  |  |  | 
